Measured values as given in ChEMBL document CHEMBL3421570, “Combinatorial Libraries As a Tool for the Discovery of Novel, Broad-Spectrum Antibacterial Agents Targeting the ESKAPE Pathogens” (J Med Chem, 2015).
Converted amounts (≈) assume the structure as drawn. The source made the active and inactive calls. No cut-off for these calls is given here.

Tests used:
[1] = system: Staphylococcus aureus; experiment: Ratio of MIC for Staphylococcus aureus measured after 8 cycle passage to MIC for wild type Staphylococcus aureus; type: functional
[2] = system: Klebsiella pneumoniae; experiment: Ratio of MIC for Klebsiella pneumoniae measured after 8 cycle passage to MIC for wild type Klebsiella pneumoniae; type: functional
[3] = system: Acinetobacter baumannii; experiment: Ratio of MIC for Acinetobacter baumannii measured after 8 cycle passage to MIC for wild type Acinetobacter baumannii; type: functional
[4] = system: Enterobacter cloacae; experiment: Ratio of MIC for Enterobacter cloacae measured after 8 cycle passage to MIC for wild type Enterobacter cloacae; type: functional
[5] = system: Enterococcus faecium; experiment: Antimicrobial activity against Enterococcus faecium assessed as inhibition of microbial growth at 45 uM after 24 hrs; type: functional, organism-based
Procedure, shortened: (§1)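 Broth microdilution single-concentration read: overnight cultures diluted 1:1000, compound in DMF (≤2.0%) added, 37°C for 24 h, growth inhibition scored visually by lack of turbidity; triplicate. Gram-positives grown in TSB, Gram-negatives in LB.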

[6] = system: Staphylococcus aureus; experiment: Antimicrobial activity against Staphylococcus aureus assessed as inhibition of microbial growth at 45 uM after 24 hrs; type: functional, organism-based; procedure, shortened: as §1
[7] = system: Klebsiella pneumoniae; experiment: Antimicrobial activity against Klebsiella pneumoniae assessed as inhibition of microbial growth at 45 uM after 24 hrs; type: functional, organism-based; procedure, shortened: as §1
[8] = system: Acinetobacter baumannii; experiment: Antimicrobial activity against Acinetobacter baumannii assessed as inhibition of microbial growth at 45 uM after 24 hrs; type: functional, organism-based; procedure, shortened: as §1
[9] = system: Pseudomonas aeruginosa; experiment: Antimicrobial activity against Pseudomonas aeruginosa assessed as inhibition of microbial growth at 45 uM after 24 hrs; type: functional, organism-based; procedure, shortened: as §1
[10] = system: Enterobacter cloacae; experiment: Antimicrobial activity against Enterobacter cloacae assessed as inhibition of microbial growth at 45 uM after 24 hrs; type: functional, organism-based; procedure, shortened: as §1
[11] = system: Enterococcus faecium; experiment: Antimicrobial activity against Enterococcus faecium assessed as inhibition of microbial growth after 24 hrs; type: functional
Procedure, shortened: (§2)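 Broth microdilution against multidrug-resistant clinical ESKAPE isolates. Overnight cultures (TSB for Gram-positives, LB for Gram-negatives) diluted 1:1000 in fresh medium, compound in DMF (≤2.0% DMF) added at decreasing concentrations, 37°C.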

[12] = system: Staphylococcus aureus; experiment: Antimicrobial activity against Staphylococcus aureus assessed as inhibition of microbial growth after 24 hrs; type: functional; procedure, shortened: as §2
[13] = system: Klebsiella pneumoniae; experiment: Antimicrobial activity against Klebsiella pneumoniae assessed as inhibition of microbial growth after 24 hrs; type: functional; procedure, shortened: as §2
[14] = system: Acinetobacter baumannii; experiment: Antimicrobial activity against Acinetobacter baumannii assessed as inhibition of microbial growth after 24 hrs; type: functional; procedure, shortened: as §2
[15] = system: Pseudomonas aeruginosa; experiment: Antimicrobial activity against Pseudomonas aeruginosa assessed as inhibition of microbial growth after 24 hrs; type: functional; procedure, shortened: as §2
[16] = system: Enterobacter cloacae; experiment: Antimicrobial activity against Enterobacter cloacae assessed as inhibition of microbial growth after 24 hrs; type: functional; procedure, shortened: as §2
[17] = system: Pseudomonas aeruginosa; experiment: Antimicrobial activity against Pseudomonas aeruginosa isolate 1420 assessed as inhibition of microbial growth at 2 uM after 24 hrs; type: functional, organism-based
[18] = system: Pseudomonas aeruginosa; experiment: Antimicrobial activity against Pseudomonas aeruginosa isolate 1420 assessed as inhibition of microbial growth at 2 uM in presence of 100 uM efflux pump inhibitor reserpine after 24 hrs; type: functional, organism-based
[19] = system: Enterococcus faecium; experiment: Bactericidal activity against Enterococcus faecium after 24 hrs; type: functional
[20] = system: Staphylococcus aureus; experiment: Bactericidal activity against Staphylococcus aureus after 24 hrs; type: functional
[21] = system: Klebsiella pneumoniae; experiment: Bactericidal activity against Klebsiella pneumoniae after 24 hrs; type: functional
[22] = system: Acinetobacter baumannii; experiment: Bactericidal activity against Acinetobacter baumannii after 24 hrs; type: functional
[23] = system: Pseudomonas aeruginosa; experiment: Bactericidal activity against Pseudomonas aeruginosa after 24 hrs; type: functional
[24] = system: Enterobacter cloacae; experiment: Bactericidal activity against Enterobacter cloacae after 24 hrs; type: functional
[25] = system: Staphylococcus aureus; experiment: Effect on bacterial density of methicillin-resistant Staphylococcus aureus at MIC measured over 2 hrs period by time kill assay; type: functional, organism-based
[26] = system: Staphylococcus aureus; experiment: Bactericidal activity against methicillin-resistant Staphylococcus aureus assessed as cell survival recovery at MIC measured after drug wash out after 120 mins by time kill assay; type: functional
Procedure, shortened: (§3)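 MRSA from stationary phase was regrown 3 h in TSB and seeded at OD600 0.5. […] After 120 min, cells were centrifuged and washed, serially diluted and plated for CFU. Percent recovery is relative to no-drug controls.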

[27] = system: Staphylococcus aureus; experiment: Bactericidal activity against methicillin-resistant Staphylococcus aureus at MIC measured after drug wash out after 120 mins by time kill assay; type: functional; procedure, shortened: as §3
[28] = system: Enterococcus faecium; experiment: Antibiofilm activity against Enterococcus faecium incubated for 24 hrs followed by biofilm resuspension in PBS and measured after 24 hrs; type: functional
Procedure, shortened: (§4)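 Biofilms grown 24 h in 96-well plates from overnight cultures standardized to OD600 0.5 in fresh medium (human serum only for S. aureus; TSB for Gram-positives, LB for Gram-negatives). Medium then replaced with fresh medium containing a concentration range above and below MIC, 37°C overnight. After 24 h biofilm resuspended in PBS, serially diluted, plated in duplicate, CFU counted after 24 h at 37°C. Activity relative to untreated; three technical replicates; MBEC50 reported.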

[29] = system: Staphylococcus aureus; experiment: Antibiofilm activity against Staphylococcus aureus incubated for 24 hrs followed by biofilm resuspension in PBS and measured after 24 hrs; type: functional; procedure, shortened: as §4
[30] = system: Klebsiella pneumoniae; experiment: Antibiofilm activity against Klebsiella pneumoniae incubated for 24 hrs followed by biofilm resuspension in PBS and measured after 24 hrs; type: functional; procedure, shortened: as §4
[31] = system: Acinetobacter baumannii; experiment: Antibiofilm activity against Acinetobacter baumannii incubated for 24 hrs followed by biofilm resuspension in PBS and measured after 24 hrs; type: functional; procedure, shortened: as §4
[32] = system: Pseudomonas aeruginosa; experiment: Antibiofilm activity against Pseudomonas aeruginosa incubated for 24 hrs followed by biofilm resuspension in PBS and measured after 24 hrs; type: functional; procedure, shortened: as §4
[33] = system: Enterobacter cloacae; experiment: Antibiofilm activity against Enterobacter cloacae incubated for 24 hrs followed by biofilm resuspension in PBS and measured after 24 hrs; type: functional; procedure, shortened: as §4
[34] = system: A549; experiment: Cytotoxicity against human A549 cells after 48 hrs by MTT assay; type: cell-based; conditions: A549, 48 h
Procedure, shortened: (§5)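 A549 cells grown in F-12K with L-glutamine, 10% FBS, 1% penicillin-streptomycin, seeded at 1.0 × 10^5 ml−1, allowed to adhere 24 h (37°C, 5% CO2), then exposed to compound in 45% w/v (2-hydroxypropyl)-β-cyclodextrin vehicle for 48 h. MTT 4 h, formazan solubilized in DMSO, absorbance 540 nm. Percent recovery versus vehicle-only; IC50 derived; at least three independent experiments.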

[35] = Selectivity index, ratio of IC50 for human A549 cells to MIC for Enterococcus faecium
[36] = Selectivity index, ratio of IC50 for human A549 cells to MIC for Staphylococcus aureus
[37] = Selectivity index, ratio of IC50 for human A549 cells to MIC for Klebsiella pneumoniae
[38] = Selectivity index, ratio of IC50 for human A549 cells to MIC for Acinetobacter baumannii
[39] = Selectivity index, ratio of IC50 for human A549 cells to MIC for Pseudomonas aeruginosa
[40] = Selectivity index, ratio of IC50 for human A549 cells to MIC for Enterobacter cloacae
[41] = Cytotoxicity against human A549 cells assessed as cell viability recovery at 225 uM after 48 hrs by MTT assay; type: cell-based; conditions: read-out: Activity; procedure, shortened: as §5
[42] = Cytotoxicity against human A549 cells assessed as cell viability recovery up to 125 uM after 48 hrs by MTT assay; type: cell-based; conditions: read-out: Activity; procedure, shortened: as §5
[43] = Induction of hemolysis in human RBC at 10 uM incubated for 15 mins; type: cell-based, Erythrocyte; conditions: red blood cells, read-out: Activity
Procedure, shortened: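 Human RBCs from whole blood, resuspended 20% v/v in HA buffer (NaCl, CaCl2), compound 10 μM, 15 min at 37°C. Centrifuged 5,500 g for 1 min, supernatant OD543 read. Percent hemolysis against DMF vehicle (0%) and 1.0% Triton X-100 (100%); triplicate.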

[44] = system: Enterococcus faecium; experiment: Induction of spontaneous mutation in Enterococcus faecium at 2 to 10 MIC; type: functional, organism-based
[45] = system: Staphylococcus aureus; experiment: Induction of spontaneous mutation in Staphylococcus aureus at 2 to 10 MIC; type: functional, organism-based
[46] = system: Klebsiella pneumoniae; experiment: Induction of spontaneous mutation in Klebsiella pneumoniae at 2 to 10 MIC; type: functional, organism-based
[47] = system: Acinetobacter baumannii; experiment: Induction of spontaneous mutation in Acinetobacter baumannii at 2 to 10 MIC; type: functional, organism-based
[48] = system: Pseudomonas aeruginosa; experiment: Induction of spontaneous mutation in Pseudomonas aeruginosa at 2 to 10 MIC; type: functional, organism-based; conditions: 2 to 10 x MIC
[49] = system: Enterobacter cloacae; experiment: Induction of spontaneous mutation in Enterobacter cloacae at 2 to 10 MIC; type: functional, organism-based
[50] = system: Staphylococcus aureus; experiment: Antimicrobial activity against Staphylococcus aureus USA300 strain FPR3757 infected in mouse model of lethal peritonitis assessed as mouse survival at 2 uM, im dosed 1 hr post infection and measured after 5 days post infection; type: functional, organism-based
Procedure, shortened: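 Mice, six per group, infected i.p. with 1 × 10^8 CFU ml−1 S. aureus USA300 FPR3757 in PBS with 5% mucin. Compound given i.m. at 2 μM 1 h later; vehicle 45% w/v (2-hydroxypropyl)-β-cyclodextrin in water i.v.; vancomycin i.v. as control. Monitored twice daily for 5 days, pre-moribund animals euthanized. Survival compared by log-rank test.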

CN[C@H](CC(C)C)C(=O)N[C@H]1C(=O)N[C@@H](CC(N)=O)C(=O)N[C@H]2C(=O)N[C@H]3C(=O)N[C@H](C(=O)N[C@H](C(=O)O)c4cc(O)cc(O)c4-c4cc3ccc4O)[C@H](O)c3ccc(c(Cl)c3)Oc3cc2cc(c3O[C@@H]2O[C@H](CO)[C@@H](O)[C@H](O)[C@H]2O[C@H]2C[C@](C)(N)[C@H](O)[C@H](C)O2)Oc2ccc(cc2Cl)[C@H]1O [VANCOMYCIN]
Ratio [1]: 128 | Ratio [2]: <=128 | Ratio [3]: <=128 | Ratio [4]: <=128

CCCCCCCN1C(=N)N(CCCC[C@H]2CNC(=N)N2CCc2cccc(C(F)(F)F)c2)C[C@@H]1CCCC
growth inhibition (GI) [5]: Active | growth inhibition (GI) [6]: Active | growth inhibition (GI) [7]: Active | growth inhibition (GI) [8]: Active | growth inhibition (GI) [9]: Active | growth inhibition (GI) [10]: Active | MIC [11]: 1.6 µM | MIC [12]: 1.6 µM | MIC [13]: 1.6 µM | MIC [14]: 1.6 µM | MIC [15]: 1.6 µM | MIC [16]: 1.6 µM | growth inhibition (GI) [17]: inactive | growth inhibition (GI) [18]: Active | MBC90 [19]: 1.9 µM (≈ 1.05 µg/mL) | MBC90 [20]: 3.1 µM (≈ 1.71 µg/mL) | MBC90 [21]: 2.4 µM (≈ 1.32 µg/mL) | MBC90 [22]: 3.1 µM (≈ 1.71 µg/mL) | MBC90 [23]: 4 µM (≈ 2.2 µg/mL) | MBC90 [24]: 3.1 µM (≈ 1.71 µg/mL) | Activity [25]: inactive | Survival [26]: 0.2% | fold change (FC) [27]: 2.5 | MBEC50 [28]: 39 µM | MBEC50 [29]: 14 µM | MBEC50 [30]: 7 µM | MBEC50 [31]: 15 µM | MBEC50 [32]: 20 µM | MBEC50 [33]: 13 µM | IC50 [34]: 164 µM | Selectivity Index [35]: 100 | Selectivity Index [36]: 100 | Selectivity Index [37]: 100 | Selectivity Index [38]: 100 | Selectivity Index [39]: 100 | Selectivity Index [40]: 100 | viability at 48 h, 225 µM [41]: 40% | viability at 48 h [42]: > 63% | hemolysis at 0.25 h, 10 µM [43]: 0.34% | Activity [44]: inactive | Activity [45]: inactive | Activity [46]: inactive | Activity [47]: inactive | Activity [48]: inactive | Activity [49]: inactive | Ratio [1]: 2 | Activity [50]: Active
